The source of these data is PMC6635418 (Current Drug Delivery, 2019).

The conditions of data set [1]: cited from earlier work.
Data set [2] is described as follows: Pharmacokinetics of oral topotecan with or without chrysin formulations in rats. In kind it is in vivo. The method in brief:
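Male Sprague-Dawley rats (250-290 g), fasted 12 h, n=3 per group. Oral BCRP substrate (10 mg/kg in saline) given alone or with test compound, free or as solid dispersion (100 mg/kg equivalent in 0.5% methylcellulose/5% PEG). Femoral arterial plasma analysed by HPLC-fluorescence (ex 350/em 527 nm), 10-1000 ng/mL. Noncompartmental: trapezoidal AUC, observed Cmax/Tmax. ANOVA with Dunnett's test.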

Data set [3] is described as follows: Solubility study in distilled water. The class given is physicochemical. The method in brief:
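Each formulation, equivalent to 1 mg test compound, stirred in 1 mL distilled water at 600 rpm for 24 h at room temperature. Centrifuged at 13,000 rpm for 10 min and filtered through 0.45 µm. Filtrate diluted in ethanol and quantified by C18 HPLC-UV at 267 nm against a 0.5-20 µg/mL calibration. n=3, mean±SD.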

The test system of data set [4] is breast cancer resistance protein (BCRP). The settings on record: read-out: IC50 against mitoxantrone efflux; BCRP inhibition; cited from earlier work.
Setting [5] is: male, Sprague-Dawley, rat, plasma, po, 10 mg/kg.

Values after ≈ are worked out from the molar mass of the structure shown.

For `CCCCCCCCCCCCOCCOCCOCCOCCO` [Brij®L4, polyoxyethylene (4) lauryl ether], the “critical micelle concentration (CMC)” value in data set [1] is recorded as 0.00097 %, w/v.

Usually AUC stands for the area under the concentration-time curve, a measure of exposure. Read a low AUC as less exposure. Usually Cmax stands for the maximum level reached in the sampled fluid or tissue. By Tmax is commonly meant the time from dosing to the highest level. Regarding `CC[C@@]1(O)C(=O)OCc2c1cc1n(c2=O)Cc2cc3c(CN(C)C)c(O)ccc3nc2-1` [Control (Topotecan Only), topotecan], in data set [2] (setting [5]), the AUC stood at 578 ± 37.2 ng·h/mL, the Cmax was 109 ± 44.5 ng/mL and the Tmax was 1.3 ± 0.66 h.

The solubility is how much of the substance goes into solution per volume. A higher solubility goes with a readily soluble substance. The IC50 is the concentration that inhibits the measured activity by half. As to `O=c1cc(-c2ccccc2)oc2cc(O)cc(O)c12` [chrysin (untreated drug), 5,7-dihydroxyflavone], in data set [2] (rats, oral, versus topotecan only), the “effect on oral exposure of topotecan” value was “no effect”. In data set [3], this compound came in with a solubility at 24 h of 3.04 ± 0.19 µg/mL (≈ 11.9 µM). Further, the IC50 in data set [4] was 390 ± 130 nM.
